# In ChEMBL document CHEMBL4308895, “A thiol-inducible and quick-response DNA cross-linking agent” (Bioorg Med Chem Lett, 2019):
# Key:
# [1] = Drug metabolism in pH 7.3 phosphate buffer saline assessed as 1,4-Dihydroxy-2, 5-di-(trimethylammonium iodide-methyl)phenyl formation measured after 0.5 to 6 hrs by 1H-NMR analysis
# [2] = Stability in pH 7.3 phosphate buffer saline measured within 1.5 hrs by 1H-NMR analysis; type: physicochemical; details: pH 7.3, 1.5 h
# [3] = L-cysteine reactivity in pH 7.3 phosphate buffer assessed as color change from red to orange at 5 mM measured after 1 min; type: physicochemical; details: pH 7.3, 1 min, 5000 µM
# Method in brief: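 Agent at 5, 2.5 or 1 mM in phosphate buffer pH 7.3, mixed with L-Cys at twice the agent concentration (10, 5, 2 mM). Color change scored visually against agent-alone samples.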
# DNA = experiment: Induction of Escherichia coli pBR322 DNA cross-linking at 1 mM after 12 hrs in presence of GSH by agarose gel electrophoresis relative to control; type: nucleic-acid assay
# Method in brief: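 Linearized pBR322 plasmid DNA in phosphate buffer pH 7.3 with 1 mM agent plus 2 mM GSH. Cross-linking resolved by denaturing alkaline agarose gel electrophoresis, untreated plasmid as control lane. Yield given as percent cross-linked DNA.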
# [4] = Stability of the compound under electrospray ionisation mass spectra condition; type: physicochemical
# [5] = Drug metabolism in pH 7.3 phosphate buffer saline assessed as 1,1'-(2-(2,4-dinitrophenylsulfonyloxy)-5-hydroxy-1,4-phenylene)bis(N,N,N-trimethylmethanaminium)iodide formation measured after 5 mins by 1H-NMR analysis
# [6] = L-proline reactivity in DMSO-d6/D2O mixture assessed as 1,4-Dihydroxy-2, 5-di-(trimethylammonium iodide-methyl)phenyl formation at 5 mM by 1H-NMR analysis
# [7] = L-valine reactivity in DMSO-d6/D2O mixture assessed as 1,4-Dihydroxy-2, 5-di-(trimethylammonium iodide-methyl)phenyl formation at 5 mM by 1H-NMR analysis
# [8] = Beta-alanine reactivity in DMSO-d6/D2O mixture assessed as 1,4-Dihydroxy-2, 5-di-(trimethylammonium iodide-methyl)phenyl formation at 5 mM by 1H-NMR analysis
# [9] = L-arginine reactivity in DMSO-d6/D2O mixture assessed as 1,4-Dihydroxy-2, 5-di-(trimethylammonium iodide-methyl)phenyl formation at 5 mM by 1H-NMR analysis
# [10] = Glycine reactivity in DMSO-d6/D2O mixture assessed as 1,4-Dihydroxy-2, 5-di-(trimethylammonium iodide-methyl)phenyl formation at 5 mM by 1H-NMR analysis
# [11] = Drug metabolism in pH 7.3 phosphate buffer saline assessed as 2, 4-dinitrobenzene sulfonic acid formation measured immediately by 1H-NMR analysis
structure (smiles),measurement,setting,value
C[N+](C)(C)Cc1cc(OS(=O)(=O)c2ccc([N+](=O)[O-])cc2[N+](=O)[O-])c(C[N+](C)(C)C)cc1O,Drug metabolism,[1],Metabolite not detected
C[N+](C)(C)Cc1cc(-c2ccc(OS(=O)(=O)c3ccc([N+](=O)[O-])cc3[N+](=O)[O-])c(C[N+](C)(C)C)c2)ccc1OS(=O)(=O)c1ccc([N+](=O)[O-])cc1[N+](=O)[O-].[I-].[I-],Stability,[2],Stable
same,Drug metabolism,[3],Metabolite_Detected
same,Activity,DNA,0%
C[N+](C)(C)Cc1cc(-c2ccc(O)c(C[N+](C)(C)C)c2)ccc1O.[I-].[I-],Activity,DNA,0%
same,Stability,[4],Unstable
Cc1cc(C[N+](C)(C)C)c(O)c(C[N+](C)(C)C)c1.[I-].[I-],Activity,DNA,0%
same,Stability,[4],Unstable
Cc1cc(C[N+](C)(C)C)c(OS(=O)(=O)c2ccc([N+](=O)[O-])cc2[N+](=O)[O-])c(C[N+](C)(C)C)c1.[I-].[I-],Drug metabolism,[3],Metabolite_Detected
same,Activity,DNA,0%
C[N+](C)(C)Cc1cc(OS(=O)(=O)c2ccc([N+](=O)[O-])cc2[N+](=O)[O-])c(C[N+](C)(C)C)cc1OS(=O)(=O)c1ccc([N+](=O)[O-])cc1[N+](=O)[O-].[I-].[I-],Drug metabolism,[5],Metabolite detected
same,Drug metabolism,[6],Metabolite not detected
same,Drug metabolism,[7],Metabolite not detected
same,Drug metabolism,[3],Metabolite_Detected
same,Drug metabolism,[8],Metabolite not detected
same,Activity,DNA,34%
same,Drug metabolism,[9],Metabolite not detected
same,Drug metabolism,[10],Metabolite not detected
same,Drug metabolism,[11],Metabolite detected
C[N+](C)(C)Cc1cc(O)c(C[N+](C)(C)C)cc1O.[I-].[I-],Activity,DNA,43%
same,Stability,[4],Unstable
